The nature of this series: Toxicity liver stage against HepG2, at 10uM. To be noted: human, HepG2-A16-CD81EGFP cells; read-out: INHIBITION
The class given is cell-based. The arrangement: test concentration 10 uM, cell line HepG2-A16-CD81EGFP. In short, it runs like this:
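Uninfected HepG2-A16-CD81EGFP cells, 3 × 10^3 per well, 1536-well, plated on prespotted compound at 10 μM final, parasite-free screening media added to match infected plates; puromycin 10 μM positive, DMSO 0.5% negative; run in parallel with 48 h PbLuc assay at 37 °C, 5% CO2; viability by CellTiter-Glo luminescence, normalized to controls.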

`O=C1[C@H]2CN(Cc3ccco3)C[C@H]2CN1c1ccsc1`: the cytotoxicity at 10 µM was -71.9%.
The value for `COc1cccc(Cn2cccc(C#N)c2=O)c1` was 11.3%; that for `O=C(CCn1cc(Cl)cn1)Nc1nncs1` was -9.61%.
The value for `CN(Cc1nnn(CC2CC2)n1)C(=O)c1ccccc1` was 0.889%; that for `CCCOC1CCCN(c2nc(CC)nc3c2cnn3C)C1` (stereo unspecified) was -3.29%; that for `CN1CCOC(CNC(=O)C2(c3cccc(C(F)(F)F)c3)CCCC2)C1` (stereo unspecified) was -4.22%.
`O=C1CC2(CCSC2)C(=O)N1Cc1ncc(-c2cccc(F)c2)o1` (stereo unspecified): the cytotoxicity at 10 µM is 10.3%.
`CCC(C)(C)C(=O)Nc1ccc2ccn(CC(=O)NC)c2c1`: the cytotoxicity at 10 µM came to 4.19%.
With `Cc1cccc(CN2C[C@@H]3CN(C(=O)NC(C)C)C[C@@H]3C2=O)n1`, the cytotoxicity at 10 µM came to 2.91%.
On to `CC(C)c1nc(C2CCCN(c3nccc(N4CCCC4)n3)C2)no1` (stereo unspecified), for which the cytotoxicity at 10 µM stood at 27.6%.
As to `COc1ccc(Br)cc1CCC(=O)N1CCCC(O)C1` (stereo unspecified), the cytotoxicity at 10 µM stood at 5.66%.
The value for `Cc1nc(-c2c(C)noc2C)cc(C2CCN(S(=O)(=O)N(C)C)CC2)n1` was 4.62%.
`CCN(CC)CCn1cnc(-c2ccccc2)c1-c1cnc(C)s1`: the cytotoxicity at 10 µM turned out to be 3.33%.
The value for `O=C(Nc1c(F)cccc1Oc1ccccc1)C1CCS(=O)(=O)C1` (stereo unspecified) was 1.91%; that for `CC(=O)N[C@@H]1Cc2ccccc2[C@H]1Nc1nnc(C2CC2)o1` was -47.1%.
To `COCCN1CCC(NCc2cccnc2)C1` (stereo unspecified) belongs -10.4%.
The value for `CN(C)c1ncccc1CNS(=O)(=O)c1cc(F)cc(F)c1` was -14%; that for `Cn1c(N)nnc1SCc1cc(Br)ccc1Cl` was -21.7%; that for `CN(C)c1cccc(C(=O)N2CCn3c(nnc3C3CC3)C2)c1` was 0.7%.
As for `Cc1cnn(CC2CCCN2CC(=O)N(C)Cc2ccsc2)c1` (stereo unspecified), the cytotoxicity at 10 µM was 3.82%.
To `COc1cccc(C2CC(=O)Nc3nc(N4CCOCC4)sc32)c1OC` (stereo unspecified) belongs -3.26%; to `CC(C)NC(=O)N1CCCC2(CCCCN2)C1` (stereo unspecified), 11.4%; to `O=C([C@@H]1CCCN1c1nccc(Nc2ccccc2)n1)N1CCCCC1`, 0.325%.
To `CC(C)Nc1nc2c(c(NC3CC3)n1)CCN(Cc1nccn1C)CC2` belongs 0.325%; to `CC(O)CN1CCN(C(=O)c2cc(Cl)cc3cccnc23)CC1` (stereo unspecified), -1.78%.
To `CCN1CCN(CCNC(=O)c2sc(C(C)C)nc2C)CC1` belongs 6.23%.
`CCC(CO)N(Cc1ccccn1)C(=O)c1ccc(=O)[nH]c1` (stereo unspecified): the cytotoxicity at 10 µM is -0.65%.
To `O=C(NCCCn1cccn1)C1(c2ccc(F)cc2)CC1` belongs -6.13%; to `Cc1cnn(CC2CCCN2C(=O)CCc2ccsc2)c1` (stereo unspecified), -1.64%; to `Cc1nc(N(C)C)nc(NCCc2ccccn2)c1C`, 4.59%.
The value for `Cc1csc(C(C#N)C(=O)Nc2ccccc2)n1` (stereo unspecified) was 12.6%.
The value for `Cc1cnn(CCNCC(=O)NC(c2ccccc2)c2ccccc2)c1` was -5.73%.
`Cc1noc([C@H]2C[C@H]3CN(C(=O)Cc4ccsc4)CC[C@H]3O2)n1`: the cytotoxicity at 10 µM is -1.68%.
To `CO[C@@H](C(=O)NC1CCOCC1)c1ccccc1` belongs -2.43%; to `Cc1cc(CN2CCN(CC(O)C(C)(C)C)CC2)no1` (stereo unspecified), -14.8%; to `Cc1cccc(-c2nc(N)nc3c2CN(C(=O)c2cc(C)n[nH]2)C3C)c1` (stereo unspecified), 4.58%.
For `COC[C@@H]1CC[C@H]2[C@H](CCN2S(=O)(=O)c2cccc(F)c2)O1`, the cytotoxicity at 10 µM stood at 2.24%.
The value for `O=C(C1SCCc2sccc21)N1CCC(O)CC1` (stereo unspecified) was -7.38%; that for `CCc1cnc(N)nc1NCCCN1CCCCC1CO` (stereo unspecified) was -0.0414%.
On to `NCC1Cc2cc(-c3nccc(N4CCC(O)CC4)n3)cc(Cl)c2O1` (stereo unspecified), for which the cytotoxicity at 10 µM is -4.33%.
For the compound `CCC(CC)NC(=O)c1ccc2nnc(C3CCN(C(C)=O)C3)n2c1` (stereo unspecified), the cytotoxicity at 10 µM is -2.19%.
The value for `CO[C@@H]1CN(c2ccccc2)S(=O)(=O)[C@@]12CCN(CC1CC1)C2` was 1.84%; that for `Cc1nc(-c2noc3ccc(C(=O)NCCN(C)C)cc23)co1` was 2.25%; that for `Cc1ccc(F)cc1S(=O)(=O)N1C[C@@H](C)[C@@](C)(O)C1` was -0.784%.
For the compound `CCCN1CCN(Cc2cccc(OCC(N)=O)c2)[C@H]2CS(=O)(=O)C[C@H]21`, the cytotoxicity at 10 µM came out at 2.77%.
To `CC1CCN(CCNC(=O)C2CCN(C(=O)C(C)(C)C)CC2)CC1` belongs 6.81%; to `CCc1ccc(NC(=O)c2cnc(N3CCCC3)nc2C)cc1`, 0.709%.
The value for `NC(=O)[C@H]1CCCN1C(=O)c1csc(-c2ccc(C(F)(F)F)cc2)n1` was -0.187%; that for `c1cnc(N2CCOCC3(CCCN(c4nncs4)C3)C2)cn1` (stereo unspecified) was 3.92%.
To `CCc1sc(C(=O)Nc2cnn(CC(N)=O)c2)cc1C` belongs -2.68%; to `N#CCC(=O)NCc1nnc2n1CCN(Cc1cccs1)C2`, -136%; to `CCS(=O)(=O)N1C[C@H]2CN(c3cnn(C)c3)C(=O)[C@H]2C1`, -1.19%.
On to `COc1cccc(CNCC2CCN(CC(C)O)CC2)c1OC` (stereo unspecified), for which the cytotoxicity at 10 µM was -0.191%.
The value for `Cc1ccccc1C(=O)NCc1ccc(N2CCNC(=O)C2)c(F)c1` was -13.8%; that for `O=C1CC(NCc2cnc(N3CCCC3)nc2)CN1c1ccccc1` (stereo unspecified) was -4.56%; that for `O=C(NCCC1=CCCCC1)NC1CCCc2c1cnn2CCO` (stereo unspecified) was -6.95%.
To `COCc1ccccc1CNc1cc(N2CCCC2CO)ncn1` (stereo unspecified) belongs -1.81%; to `NC(=O)c1cn[nH]c1C1CCCN1C(=O)c1ccccn1` (stereo unspecified), 0.893%; to `Cc1ccc(N2CCC3(CCN(Cc4csc(C)n4)C3=O)C2)nn1` (stereo unspecified), -111%.
Regarding `FC1(F)CCN(Cc2cccnc2)CC12CCN(c1ccccc1)C2` (stereo unspecified), the cytotoxicity at 10 µM was -84.5%.
To `Cc1nc(C(=O)NC2CCN(CCOc3ccc(Br)cc3)CC2)cs1` belongs 13%.
As for `O=C(CSc1ccc(F)c(F)c1)NS(=O)(=O)c1ccc2c(c1)OCCO2`, the cytotoxicity at 10 µM is -4.28%.
As for `CS(=O)(=O)N1CCc2[nH]cnc2C12CCN(C(=O)c1ccccc1)CC2`, the cytotoxicity at 10 µM is -2.66%.
To `CO[C@H]1CN(C(=O)OC(C)(C)C)CC1NCc1ccn(C)c1` (stereo partly specified) belongs -45.9%; to `FC(F)(F)c1ccc(-c2noc3c2CN(CC2CCCO2)CC3)cc1` (stereo unspecified), 1.99%.
To `Cc1cc(OCc2ccc(C(=O)O)s2)ccc1Cl` belongs 12.2%; to `CC(CNC(=O)Nc1cn[nH]c1)N1CCCC1` (stereo unspecified), -7.32%.
The value for `COc1cc(NC(=O)N2CCCC2c2nncn2C)ccc1Br` (stereo unspecified) was 5.67%; that for `NC(=O)c1cccc(CCNCc2cnc(C3CCC3)s2)c1` was 21.9%.
Consider `CC(=O)Nc1sc2c(c1C(=O)O)CCc1ccccc1-2`, for which the cytotoxicity at 10 µM was 0.513%.
The value for `CC(=O)N1[C@H](CN(C)C)C[C@@H]2CN(C(=O)c3ccno3)CC[C@@H]21` was 4.35%.
